Most compounds without a hit are left out; they make up all but 2.3% or so of the library.
T cell modulator: T cell immune modulation candidate | 2C CD8+ T cell-vesicle binding, flow cytometry; active compounds read low | response (vesicle binding), % at 7 µM | AID 2052 | 0.068% of 330,000 active;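 active = response, share of CD8 T cells binding vesicles, and their 90th percentile fluorescence all below set limits, cut at about 80% in these data, passing the limit was not always enough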;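 note: values below 100% mean blocked vesicle binding to the CD8+ T cells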
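Assay system: 2C TCR transgenic mouse naive CD8+ T cells, MACS-purified | Read-out: CD8+ gate FL2 mean fluorescence as % of same-row positive control | Signal: High-throughput flow cytometry with anti-B7-1 and anti-CD8 staining | Timing: Binding step 1.5 h, 37 °C, antibody labelling 20 min, ice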
GPR7 antag: antagonists of human GPR7 (neuropeptides B/W receptor 1) | P48145 | inhibition, % at 4.4 µM | 1.1% of 290,000 active | AID 1861 | GPR7-expressing cells, fluorescence antagonist assay; in the data active = inhibition above about 16%, passing the limit was not always enough;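 note: cells stimulated with the agonist NPW; 0% = agonist with vehicle and 100% = vehicle without agonist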
pCIP destab: compounds decreasing mouse p/CIP protein stability. AID 1984. F442A p/CIP-EGFP cells, EGFP fluorescence, 16 h. Q05BA5. decrease of EGFP signal, % at 10 µM. 0.01% of 290,000 active;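 active = EGFP signal decrease of at least 30% at 10 µM or well 3 SD below plate mean, unless failing retest; inactive = the rest, including hits failing retest or dose response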
CHT block: inhibitors of human choline transporter CHT; Q9GZV3; CHT-expressing cells, membrane potential dye, choline response; active compounds read low; B-score at 10 µM; 0.86% of 310,000 active;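 active = B-score over 3 SD under the library average, and starting fluorescence ratio not unusually high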;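 note: choline stimulus applied at its EC90 after an EC20 pre-addition; B-score computed on integrated fluorescence ratio after choline addition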
Target sequence (Q9GZV3 whole entry, looked up): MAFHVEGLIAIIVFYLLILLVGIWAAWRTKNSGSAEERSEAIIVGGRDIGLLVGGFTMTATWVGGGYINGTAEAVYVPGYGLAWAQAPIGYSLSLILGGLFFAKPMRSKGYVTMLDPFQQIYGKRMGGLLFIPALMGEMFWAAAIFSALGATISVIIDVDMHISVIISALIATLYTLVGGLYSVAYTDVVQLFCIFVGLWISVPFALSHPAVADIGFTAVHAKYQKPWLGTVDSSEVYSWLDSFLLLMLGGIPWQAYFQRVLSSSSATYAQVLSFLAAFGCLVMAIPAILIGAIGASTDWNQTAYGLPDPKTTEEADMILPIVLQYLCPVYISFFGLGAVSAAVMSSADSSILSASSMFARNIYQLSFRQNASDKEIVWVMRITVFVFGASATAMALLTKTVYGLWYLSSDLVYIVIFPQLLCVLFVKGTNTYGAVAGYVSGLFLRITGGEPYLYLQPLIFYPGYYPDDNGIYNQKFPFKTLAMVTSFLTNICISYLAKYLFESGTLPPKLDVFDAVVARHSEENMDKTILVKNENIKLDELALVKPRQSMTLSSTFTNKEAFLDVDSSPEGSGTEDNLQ
CHT allo act: human CHT allosteric activation | CHT-expressing cells, membrane potential dye, choline EC20; active compounds read high; LV-AA mutant CHT in HEK293 cells | B-score at 10 µM | 0.49% of 310,000 active;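 active = initial fluorescence not abnormally high and integrated response B-score, plate-corrected, over 3 SD above library mean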
Pemphigus Ab inh: inhibitors of pemphigus antibody binding to human desmoglein-3; DSG3-coupled beads, scFv-anti-DSG3-GFP binding, flow cytometry; active compounds read low; 0.48% of 310,000 active; binding (percent of control), % at 10 µM;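 active = binding more than 3 SD below its plate's average and above zero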;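 note: hits lower antibody fragment binding to DSG3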
CHT activ conf: confirmation of human choline transporter (CHT) activators | AID 504833 | shares compounds with CHT allo act | activation, % at 10 µM | 91% of 2,500 active | CHT-expressing cells, membrane potential dye fluorescence (FDSS); % of choline EC20–EC90 response window; HEK293 expressing CHT LV-AA mutant; choline added at its EC20;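 active = primary screen active, with duplicate mean activation above negative control mean plus 3 SD, cut at about 11% in these data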
HEK293 MP dye: counter-screen for CHT activators: effect in parental HEK293 cells | shares compounds with CHT allo act | membrane potential dye fluorescence (FDSS); measured after EC20 choline addition | ratio readout change at 10 µM, hits read low | 62% of 2,500 active | AID 623908;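 active = duplicate-averaged ratio beyond 3 SD from buffer wells, up or down, though filed actives are nearly all decreases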
Starred values were filed as active, the others as inactive; i = inactive; nt = no result shown; ! = not confirmed by another sample.

SMILES | T cell modulator | GPR7 antag | pCIP destab | CHT block | CHT allo act | Pemphigus Ab inh | CHT activ conf | HEK293 MP dye
Cc1nnc2n(-c3ccccc3)c(=O)c3c4c(sc3n12)CCCC4 | 380.5 | -16.5 | 4.4 | i | 6.46* | 100.6 | 26.1* | -40.3*
COc1ccc(Nc2c(-c3ccc(C)cc3)nc3cnccn23)cc1 | 133.9 | 16.6* | -0.5 | i | i | 95.5 | 49.4* | -27.9*
O=[N+]([O-])c1ccc(N2CCN(Cc3ccccc3)CC2)c2c1no[n+]2[O-] | nt | nt | nt | nt | nt | 109.9 | nt | nt
COc1ccc(-c2csc3ncnc(N4CCN(c5ccccc5OC)CC4)c23)cc1 | 227.0 | 7.8 | 6.7 | i | i | 105.6 | nt | nt
Cc1cccc(CCNC(=O)CCS(=O)(=O)c2ccc3nc(C)sc3c2)c1 | 241.2 | -2.9 | 5.2 | i | i | 112.8 | nt | nt
CCn1c(CSc2nnc(-c3cccnc3)n2-c2ccccc2C)nc2cc(C(=O)O)ccc21 | 163.4 | -20.0 | -6.0 | i | i | nt | nt | nt
CCOC(=O)N1CCN(c2cc(NCCC(=O)O)c3c4c(onc24)-c2ccccc2C3=O)CC1 | 490.1 | -16.0 | -10.6 | i | i | 91.9 | 25.7* | -60.1*
CCOC(=O)c1cn2nc(N3CCCC3)ccc2n1 | 610.8 | -1.3 | 9.1 | i | i | nt | 35.2* | -37.6*
Cc1c(Cl)cccc1NC(=O)COC(=O)c1c2c(nc3ccccc13)CCN(Cc1ccccc1)C2 | 197.2 | -12.5 | -15.3 | i | i | 104.8 | 20.6* | i
CCC(=O)N(CCC1(C(C)C)CCOC(C)(C)C1)Cc1ccco1 (centres undefined) | 313.0 | -2.1 | -0.5 | i | i | 99.7 | nt | nt
CCN(CC)CCNc1cc(C)nc2c1C(=O)C(=O)C=C2N1CCCCC1 | 292.0 | -7.4 | 7.9 | i | 7.33* | 90.5 | 64.5* | -66.1*
CC(C)Cn1c(SCC(=O)Nc2ccc3[nH]c(=O)[nH]c3c2)nc2ccccc2c1=O | 262.2 | nt | nt | i | i | 98.7 | nt | nt
O=C1N(Cc2cccc(Cl)c2)C[C@@H]2C[C@@H](c3ccccn3)N3CCC[C@@]123 | 256.4 | -4.0 | -6.1 | i | i | 93.7 | nt | nt
Cc1ccc(NC(=O)CN(C)C(=O)c2cccc(S(=O)(=O)N3CCc4ccccc43)c2)cc1 | 423.7 | nt | nt | nt | nt | 100.5 | nt | nt
Cc1nc2ccccn2c1C(=O)N/N=C/c1ccc([N+](=O)[O-])cc1 | 345.5 | -5.6 | -0.5 | i | i | nt | nt | nt
CCOC(=O)C1(CC2CC2)CCN(Cc2cn[nH]c2-c2cccc(F)c2)CC1 | 249.7 | 1.4 | -9.8 | i | i | 100.0 | 22.4* | i
Cn1ccnc1-c1nc2ccccc2[nH]c1=O | 231.6 | -5.6 | 0.4 | i | 7.09* | 108.0 | 63.1* | -54.7*
COc1ccc(-c2ccc(CN3C(C(C)C)C(=O)N(Cc4cn(CC5CCCCC5)nn4)CCS3(=O)=O)cc2)cc1OC (centres undefined) | nt | nt | nt | nt | nt | 97.2 | nt | nt
Cc1cc(=O)[nH]c(SCC(=O)Nc2ccnc3ccccc23)n1 | 222.3 | -6.3 | -18.0 | i | i | 112.6 | 31.4* | -51*
Cc1ccsc1C(=O)C1CCCN(Cc2cccn2-c2ccc(Cl)cn2)C1 (centres undefined) | 158.3 | 39.5* | -19.2 | i | 16.1* | 98.2 | 49.3* | i
CCCCn1cnc2cc(NCc3ccncc3)ccc21 | 332.1 | -8.4 | 1.3 | i | i | 119.2 | 43.5* | -43.1*
CNCCNC[C@H](Cc1cccc2ccccc12)NCCc1ccccc1 | 252.8 | nt | nt | nt | nt | 106.6 | nt | nt
CCN(CC(=O)Nc1ccccc1C(F)(F)F)C(=O)CCOc1ccc(C)cc1 | 511.0 | nt | nt | i | i | 102.2 | 6.6 | i
CCN(CC)C1=CC(=[N+]2CCCC2)CC(C)(C)C1 | 350.6 | -13.6 | -6.6 | i | i | 112.0 | 46.1* | i
Cc1cc(=O)n2c3ccccc3n(CC(O)CN3CCN(CCO)CC3)c2c1C#N (centres undefined) | 425.6 | -9.3 | -5.7 | i | i | 104.5 | 46.1* | -33.7*
SMILES | T cell modulator | GPR7 antag | pCIP destab | CHT block | CHT allo act | Pemphigus Ab inh | CHT activ conf | HEK293 MP dye
O=C(CCCCn1c(=O)c2ccccc2n(Cc2ccccc2)c1=O)NC1CCN(Cc2ccccc2)CC1 | 112.8 | 6.9 | 7.4 | i | i | 105.2 | 34.9* | -28.7*
CCN(c1ccccc1)S(=O)(=O)c1ccc(C(=O)N(CCCN(C)C)c2nc3cc4c(cc3s2)OCO4)cc1 | 434.2 | 19.2 | -25.0 | i | i | 99.7 | 43.2* | -37.2*
Cc1nnc2n(C)c(=O)c3c4c(sc3n12)COC(C)(C)C4 | 296.2 | nt | nt | i | 6.46* | 96.6 | 74.2* | -72.4*
COc1ccc(Cn2c(-c3ccc(C)cc3)c[n+]3ccccc23)cc1 | 241.7 | -6.0 | 0.0 | i | 10.9* | 84.0 | 61.9* | -50.9*
CCC(=O)N/C(=N/c1nc(C)cc(C)n1)Nc1ccc(C)cc1 | 271.2 | 9.1 | -2.7 | i | i | 93.5 | nt | nt
NC(N)=Nc1nc(-c2ccccc2)c2ccccc2n1 | 95.8 | 1.5 | -4.5 | i | 8.07* | 102.4 | 24.1* | -52.1*
CCN(CC)S(=O)(=O)c1cnccc1N1CCN(c2cccc(Cl)c2)CC1 | 243.0 | 19.7 | -6.5 | i | 9.33* | 93.7 | 12.8* | i
CCOC(=O)[C@@H]1[C@H]2COc3ccc(Br)cc3[C@@H]2N2C(=O)N(c3ccccc3)C(=O)[C@@]12C | 437.7 | 11.0 | -14.7 | i | 8.68* | 94.9 | 20.5* | i
COC(=O)c1ccc2c(c1)C(C)(C)C(/C=C/c1ccc(OC)c(OC)c1OC)=[N+]2C | 140.5 | 2.8 | -5.5 | i | 6.48* | 122.5 | 59.4* | -64.9*
c1coc(CNc2nc(N3CCCCC3)nc3ccccc23)c1 | 231.8 | 16.2 | -9.6 | i | i | 102.7 | 13.5* | i
Cc1cc(=O)n2c3ccccc3n(CC(O)CN3CCN(Cc4ccccc4)CC3)c2c1C#N (centres undefined) | i | -20.5 | -5.8 | i | 7.62* | nt | 51.0* | -55*
COC(=O)C1(C)CCCC2(C)C3CCC(C(C)C)C(CO)C3C(CO)CC12 (centres undefined) | nt | nt | nt | nt | nt | 113.1 | nt | nt
CC(C)C(=O)Nc1ccc(NC(=O)c2ccco2)cn1 | 182.0 | -1.1 | -14.8 | i | i | 100.3 | nt | nt
CC(C)CCn1c(NCCN(C)C)nc2c1c(=O)[nH]c(=O)n2C | 304.3 | 1.7 | 4.0 | i | i | 106.3 | 25.6* | -41.2*
Cc1cc(/C=C2\C(=N)N3N=C(CC(=O)N4CCOCC4)SC3=NC2=O)c(C)n1-c1ccccc1 | 648.9 | -1.2 | 0.3 | i | i | 101.6 | nt | nt
O=C(Nc1cccc(Cl)c1N1CCOCC1)c1ccco1 | 236.9 | 1.8 | 2.0 | i | i | 104.3 | nt | nt
CC(=O)Nc1ccc(OCCC[n+]2ccccc2)cc1 | 435.6 | 3.8 | -12.2 | i | i | 100.5 | nt | nt
COc1ccc(-n2c(-c3ccc(Br)cc3)c[n+]3c2CCc2ccccc2-3)cc1 | 455.3 | 19.1 | 25.7 | i | i | 92.4 | 90.7* | -29.4*
